How the values were obtained:
[1] = In vivo pharmacokinetic study of VEN and ODV in rats with or without vonoprazan; design: species or system Sprague-Dawley rats; conditions: rat; for AUC(0-t) / AUC(0-inf) / CL/F / Cmax / MRT last / MRT inf / Tmax / Vd/F / half-life: male, Sprague-Dawley, plasma, po, 20 mg/kg, rat plasma, VEN 20 mg/kg oral; for CL/F: CLz/F; for MRT last: MRT(0-t); for MRT inf: MRT(0-∞); for Vd/F: Vz/F; for half-life: t1/2z
[2] = Stability of VEN and ODV in rat plasma under different storage conditions; format: in vitro ADME; conditions: for Stability, Accuracy RE (%): n = 6
[3] = system: venlafaxine O-demethylation (ODV formation) in rat liver microsomes; no CYP named; assay: Effect of vonoprazan on the metabolism of VEN; format: in vitro ADME; conditions: rat, rat liver microsomes, pH 7.4, probe venlafaxine (VEN), 2-16 μM
Summary of the method: (§1)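 Male Sprague–Dawley rat liver microsomes were prepared by differential centrifugation (9000 × g, then 105,000 × g). After 5 min pre-incubation at 37°C, NADPH started a 30 min reaction, stopped with ice-cold acetonitrile. ODV was measured by UPLC-MS/MS against a diazepam internal standard, in triplicate, and analysed by Lineweaver–Burk plots with slope and intercept replots.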

rat liver microsomes = assay: Effect of vonoprazan on the metabolism of VEN; format: in vitro ADME; conditions: RLMs
Summary of the method: as §1

Enzyme kinetics = format: in vitro ADME; conditions: rat, rat liver microsomes, pH 7.4
Summary of the method: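 Rat liver microsomes (1 mg/mL) were incubated in 100 mM potassium phosphate pH 7.4 with 10 mM NADPH and venlafaxine. After 5 min pre-incubation at 37°C, NADPH started a 30 min reaction, stopped with ice-cold acetonitrile containing diazepam internal standard. ODV formation was quantified by UPLC-MS/MS. Km came from nonlinear regression of velocity versus substrate concentration on duplicate or triplicate determinations.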

[4] = + vonoprazan 5 mg/kg oral, 7 days
[5] = + vonoprazan 20 mg/kg oral, 7 days
[6] = VEN 20 mg/kg oral + vonoprazan 5 mg/kg
[7] = VEN 20 mg/kg oral + vonoprazan 20 mg/kg
[8] = 4°C, 24h, high QC (VEN 300, ODV 60 ng·mL^−1)
[9] = 4°C, 24h, low QC (VEN 3, ODV 0.6 ng·mL^−1)
[10] = Room Temperature, 6h, high QC (VEN 300, ODV 60 ng·mL^−1)
[11] = Room Temperature, 6h, low QC (VEN 3, ODV 0.6 ng·mL^−1)
[12] = −80°C, 7 Days, high QC (VEN 300, ODV 60 ng·mL^−1)
[13] = −80°C, 7 Days, low QC (VEN 3, ODV 0.6 ng·mL^−1)

## CN(C)CC(c1ccc(O)cc1)C1(O)CCCCC1 (stereo not shown) [ODV, O-desmethylvenlafaxine]
[1]; [4]
  AUC(0-t): 0.221 ± 0.0315 µg·h/mL
  AUC(0-inf): 0.225 ± 0.0317 µg·h/mL
  CL/F: 90.4 L/h/kg
  Cmax: 0.0697 ± 0.0301 µg/mL
  MRT last: 3.08 ± 0.48 h
  MRT inf: 3.28 ± 0.49 h
  Tmax: 0.95 ± 0.37 h
  Vd/F: 260 ± 41.5 L/kg
  half-life: 2.01 ± 0.36 h
[1]; [5]
  AUC(0-t): 0.469 ± 0.0686 µg·h/mL
  AUC(0-inf): 0.492 ± 0.0798 µg·h/mL
  CL/F: 41.7 L/h/kg
  Cmax: 0.109 ± 0.0134 µg/mL
  MRT last: 3.92 ± 0.38 h
  MRT inf: 4.44 ± 0.52 h
  Tmax: 2.6 ± 0.55 h
  Vd/F: 142 ± 30.4 L/kg
  half-life: 2.43 ± 0.75 h
[1]; without vonoprazan (control)
  AUC(0-t): 0.155 ± 0.0367 µg·h/mL
  AUC(0-inf): 0.161 ± 0.0435 µg·h/mL
  CL/F: 132 L/h/kg
  Cmax: 0.0581 ± 0.0141 µg/mL
  MRT last: 2.82 ± 0.55 h
  MRT inf: 3.2 ± 1.16 h
  Tmax: 0.75 ± 0.18 h
  Vd/F: 374 ± 170 L/kg
  half-life: 2.05 ± 1.05 h
[1]; [6]
  Increase of the metabolite (M. R.) compared with control group: 0.87 fold
[1]; [7]
  Decrease of CLz/F compared with control group: 68.33%
  Decrease of Vz/F compared with control group: 62.08%
  Elevation of Cmax compared with control group: 0.88 fold
  Elevation of Tmax compared with control group: 2.46 fold
  Increase of AUC(0-∞) compared with control group: 2.05 fold
  Increase of MRT(0-∞) compared with control group: 0.39 fold
  Increase of the metabolite (M. R.) compared with control group: 1.34 fold
[2]; [8]
  Stability, Accuracy RE (%): 108.96%
[2]; [9]
  Stability, Accuracy RE (%): 112.11%
[2]; [10]
  Stability, Accuracy RE (%): 109.57%
[2]; [11]
  Stability, Accuracy RE (%): 107.58%
[2]; [12]
  Stability, Accuracy RE (%): 106.85%
[2]; [13]
  Stability, Accuracy RE (%): 105.72%

## CNCc1cc(-c2ccccc2F)n(S(=O)(=O)c2cccnc2)c1 [Vonoprazan]
[3]
  IC50 at 30 min: 5.54 µM
Rat liver microsomes; competitive plus non-competitive
  Inhibition mechanism on VEN metabolism: mixed inhibition
Rat liver microsomes; mixed inhibition, Lineweaver-Burk
  Ki’ (inhibition of VEN metabolism): 11.29 µM
Rat liver microsomes; read-out: Ki (inhibition of VEN metabolism), mixed inhibition, Lineweaver-Burk
  Ki: 23.1 µM

## COc1ccc(C(CN(C)C)C2(O)CCCCC2)cc1 (stereo not shown) [VEN, Venlafaxine]
[1]; [4]
  AUC(0-t): 0.689 ± 0.161 µg·h/mL
  AUC(0-inf): 0.694 ± 0.163 µg·h/mL
  CL/F: 30 L/h/kg
  Cmax: 0.261 ± 0.11 µg/mL
  MRT last: 2.44 ± 0.3 h
  MRT inf: 2.52 ± 0.43 h
  Tmax: 0.95 ± 0.37 h
  Vd/F: 62.1 ± 15.4 L/kg
  half-life: 1.48 ± 0.46 h
[1]; [5]
  AUC(0-t): 1.91 µg·h/mL
  AUC(0-inf): 1.92 µg·h/mL
  CL/F: 11.5 L/h/kg
  Cmax: 0.525 ± 0.115 µg/mL
  MRT last: 3.28 ± 0.52 h
  MRT inf: 3.36 ± 0.56 h
  Tmax: 2.6 ± 0.55 h
  Vd/F: 19.9 ± 7.19 L/kg
  half-life: 1.28 ± 0.53 h
[1]; without vonoprazan (control)
  AUC(0-t): 0.26 ± 0.102 µg·h/mL
  AUC(0-inf): 0.261 ± 0.101 µg·h/mL
  CL/F: 87.6 L/h/kg
  Cmax: 0.127 ± 0.0415 µg/mL
  MRT last: 2.09 ± 0.18 h
  MRT inf: 2.12 ± 0.17 h
  Tmax: 0.7 ± 0.21 h
  Vd/F: 187 ± 130 L/kg
  half-life: 1.39 ± 0.32 h
[1]; [6]
  Decrease of Clz/F compared with control group: 65.73%
  Increase of Cmax compared with control group: 1.05 fold
[1]; [7]
  Decrease of CLz/F compared with control group: 86.87%
  Decrease of Vz/F compared with control group: 89.35%
  Elevation of Cmax compared with control group: 3.12 fold
  Elevation of Tmax compared with control group: 2.71 fold
  Increase of AUC(0-∞) compared with control group: 6.37 fold
  Increase of MRT(0-∞) compared with control group: 0.58 fold
Enzyme kinetics
  Km at 30 min: 8.28 µM
[2]; 4°C 24 hours, room temperature 4 hours, −80°C 7 days
  Stability, accuracy range over three QC levels and three storage conditions: 99.68–111.18%
[2]; [8]
  Stability, Accuracy RE (%): 106.95%
[2]; [9]
  Stability, Accuracy RE (%): 108.99%
[2]; [10]
  Stability, Accuracy RE (%): 102.08%
[2]; [11]
  Stability, Accuracy RE (%): 102.90%
[2]; [12]
  Stability, Accuracy RE (%): 105.33%
[2]; [13]
  Stability, Accuracy RE (%): 99.68%
